Source: PubChem
AP complement – alternative pathway complement inhibition, orthogonal assay; hit rate 0.08% among 62,000; Human serum alternative complement pathway, LPS-coated ELISA, C3 deposition; tested in compound mixtures; inhibition, % at 5 µM;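 active = inhibition above 30% in each of the two pooled mixtures holding the compound, so the lower value exceeds 30%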;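 also: 0% = serum in Mg-EGTA without compound and 100% = EDTA serum blank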
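Assay system: human serum alternative complement pathway, C3 deposition on LPS-coated wells; Dosing: 5 µM per compound in ten-compound mixtures; Detection: Anti-C3 ELISA, OD 450 nm; Buffer or medium: Mg2+-EGTA GVB++ buffer containing human serum at 1:15 dilution; Timing: 1 h at 37 °C; Replication: two different pools per compound.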
JNK3 inh – inhibitors of human JNK3 kinase; P53779; purified JNK3 kinase activity, HTS; inhibition, % at 8 µM; hit rate 0.61% among 60,000; in the data active = inhibition above about 17%;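 also: 0% = DMSO and 100% = reference inhibitor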
Her2 expr inh – lowers expression of human Her2 kinase; hit rate 0.69% among 65,000; HER2 level % of control, % at 10 µM; P04626; AID 645; SKBR-3 HER2 protein level, AlphaScreen, 18-24 h; hits give low values;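 active = HER2 level under 5% of the carrier-only control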;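 also: 100% = DMSO carrier and 0% = 500 nM PU-H71 HSP90 inhibitor; lower value means stronger loss of Her2 protein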
MT1-MMP txn act – activates MT1-MMP transcription | HT1080 MT1-MMP promoter luciferase reporter, luminescence, overnight; hits give high values | activation factor at 10 µM | hit rate 0.16% among 86,000 | AID 750;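 active = activation factor of at least 2 for MT1-MMP transcription at 10 µM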
HEK293 NFkB inh – inhibitors of the PMA/ionomycin-induced NF-kB reporter in HEK293 cells | HEK-293 NF-kB luciferase reporter, luminescence | inhibition, % at 3 µM | hit rate 0.21% among 62,000 | AID 465;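 active = inhibition above the mean of all tested compounds plus 3 SD, cut at about 40% in these data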;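 also: 0% = stimulated DMSO wells and 100% = 10 µM reference inhibitor 5653914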
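Timing: 1 h pretreatment, 16 h stimulation, 37 °C; system: HEK-293 cells with stable firefly luciferase reporter driven by four HIV NF-kB elements; doses: 3 µM once, 0.30% DMSO; measured by: luciferase luminescence; control set: DMSO and 10 µM reference inhibitor; repeats: single test; reagent: PMA plus ionomycin mix as NF-kB-activating stimulus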
The depositor's hits bear a star; / = no result given. Most compounds without a hit are left out; they make up all but 1.1% or so of the library.

SMILES	AP complement	JNK3 inh	Her2 expr inh	MT1-MMP txn act	HEK293 NFkB inh
COc1ccc(CCNc2c(C)c(C)nc3ncnn23)cc1	9	0	84	1	46*
CC(Sc1cnc2ccccc2n1)C(=O)O (configuration not stated)	/	/	/	1.2	/
CC(C)c1ccc(S(=O)(=O)N2CCN(C(=O)c3cccc(F)c3)CC2)cc1	7	0	96	1.5	5
CCOC(=O)C1Cc2c([nH]c3ccccc23)C(C)N1 (configuration not stated)	-10	1	60	1	/
C1CCC(c2nn3c(-c4n[nH]c5c4CCC5)nnc3s2)CC1	11	5	91	0.9	8
CCN1C(=O)C(C(=O)Nc2ccc(OC)cc2)C2CC1(C)Oc1ccccc12 (configuration not stated)	-11	-4	93	1.3	-10
Cc1ccccc1OCC(O)Cn1nnc2ccccc21 (configuration not stated)	/	/	/	2*	/
Cc1ccc(Nc2nc(C(=O)NCc3ccco3)cs2)cc1	-10	-2	82	1.2	12
Cc1ccccc1NC(=O)CSc1nc(N)c(C#N)c(-c2cccs2)c1C#N	1	7	88	0.9	16
O=C(NCc1ccccc1F)C1CCN(C(=O)NCc2ccccc2)CC1	33*	-4	103	1.2	17
CCOc1ccc(N2C(=O)CC(N)C2=O)cc1 (configuration not stated)	/	-2	153	0.9	/
COc1ccc(S(=O)(=O)NCc2ccc(C(=O)O)cc2)cc1	13	/	96	1.1	18
C=C(C)COc1ccc(-c2ncncc2Oc2ccc(OC)cc2)c(O)c1	15	-4	110	1.1	21
[N-]=[N+]=CC(=O)CC(c1ccccc1)N1C(=O)c2ccccc2C1=O (configuration not stated)	19	2	-28*	1.1	17
Cc1ccnc(Nc2nc(-c3c(C)nc4sccn34)cs2)c1	25	34*	27	1.3	-1
COc1ccc(C2CC(=O)C(C=NCCO)=C(O)C2)cc1OC (configuration not stated)	7	/	-28*	1.1	16
COC(=O)Nc1ccc(S(=O)(=O)N(CCO)CC(F)(F)C(F)F)cc1	13	-4	-19*	1.1	4
CCN(C(=O)COC(=O)c1cc(C)n(-c2ccc(F)cc2)c1C)C1CCS(=O)(=O)C1 (configuration not stated)	8	-2	-20*	1.1	8
Nc1c(Br)cc2oc(-c3ccccc3)nc2c1Br	/	-5	72	2*	/
COc1ccccc1-c1c(C)nn2c(N3CCC4(CC3)OCCO4)cc(C)nc12	14	2	114	1	0
CC1=CC(=C2C(=O)c3ccccc3C2=O)C=C(C)O1	11	10	90	1.3	-3
Cn1ncc2c(NCc3ccccc3)ncnc21	7	18*	103	1.1	13
COC(=O)C12CC3CC(C1)CC(n1cnc(Cl)n1)(C3)C2	/	/	/	2.3*	/
Cc1cc(Nc2ccccc2)nn1C(=O)c1ccccc1	6	10	70	1.2	15
COc1ccccc1NC(=O)CSc1nc2nc(C)cc(C)c2c(=O)[nH]1	3	5	93	1.3	0
SMILES	AP complement	JNK3 inh	Her2 expr inh	MT1-MMP txn act	HEK293 NFkB inh
Nc1c(C(=O)NCc2ccc3c(c2)OCO3)c2nc3ccccc3nc2n1CCCN1CCOCC1	13	-2	3.8*	0.6	16
CCCc1nc(SCC(=O)Nc2cc(C)on2)c2ccccc2n1	12	21*	90	1.2	22
CCOc1ccc(N2C(=O)CC(Sc3nc(C)cc(C)c3C#N)C2=O)cc1 (configuration not stated)	12	-3	-9.9*	1.2	4
COc1ccc(CNc2ccc(-c3ccccc3OC)nn2)cc1	/	/	/	1.2	/
CCn1c(COc2cccc(C)c2)nc2ccccc21	/	/	/	1.1	/
COCCN(C(=O)CNC(=O)c1ccco1)C(C(=O)NC1CCCCC1)c1cccc(OC)c1 (configuration not stated)	9	0	106	1.1	13
CCN1C(=O)CC(C(=O)Nc2ccc(F)cc2)SC1=Nc1ccc2c(c1)OCO2 (configuration not stated)	7	-5	-27*	0.9	10
Cc1nnc(SCC(=O)OC2CC(C)CCC2C(C)C)[nH]c1=O (configuration not stated)	/	/	/	1.1	/
Cc1nn(C)c(C)c1Sc1ccc(Br)cc1	6	-2	-9.0*	1.2	12
CCOC(=O)c1c(NC(=O)CSc2n[nH]c(N)n2)sc(CC)c1C	14	-2	-33*	1.1	10
Cc1ccc(Cl)cc1N1CCN(Cc2nc3c(c(=O)[nH]c(=O)n3C)n2Cc2ccccc2F)CC1	15	-1	3.2*	1.1	11
COC(=O)c1[nH]c2ccc(C)cc2c1NC(=O)CN1CCCCC1C (configuration not stated)	10	-8	80	/	-3
CCN1C=CC(=C2C(=O)c3ccccc3C2=O)C=C1	-4	62*	91	/	50*
Cc1ccc(C(=O)Nc2ccc3cn[nH]c3c2)cc1S(=O)(=O)N1CCCCC1	/	/	/	2.1*	/
COCn1c(COc2ccc3ccccc3c2)nc2ccccc21	/	/	/	2.3*	/
O=C(Nc1ccc(N2CCOCC2)c(Cl)c1)c1cc2ccccc2o1	/	/	/	2.1*	/
CN(c1ccc(OCC(=O)Nc2ccc3[nH]c(=O)[nH]c3c2)cc1)S(=O)(=O)c1ccc(Cl)cc1	/	/	/	1	/
CC1(C)Cc2c(sc(NC(=O)c3ccco3)c2C(=O)O)CO1	/	/	/	1.3	/
Clc1ccc(COn2nnc3ccccc32)c(Cl)c1	9	8	106	1.3	45*
Clc1ccc(-n2ncc3c(NCc4cccs4)ncnc32)cc1	/	1	62	1.6	/
COC(=O)c1[nH]c2ccc(C)cc2c1NC(=O)CN1CCCc2ccccc21	3	-6	-22*	1.3	3
CCOc1ccccc1NC(=O)Cn1nnc(C(=O)NCc2ccco2)c1N	18	-3	52	0.5	42*
O=C(Nc1ccccc1N1CCCC1)c1cc2ccccc2o1	-3	-8	87	2*	-12
O=C(Nc1nncs1)c1ccc(N2C(=O)C3C4C=CC(C4)C3C2=O)cc1 (configuration not stated)	13	17*	85	1.3	-6
CCOC(=O)c1c(C)oc2c1c(C(c1cccnc1)N1CCN(C)CC1)c(O)c1ccccc12 (configuration not stated)	7	0	-16*	1.7	18
Cc1cc(C(=O)Nc2cccnc2Cl)on1	/	/	/	1	/
COc1ccc2ncn(-c3ccccc3)c2c1	-7	30*	78	1	-1
COc1ccc(S(=O)(=O)Nc2ccc(O)c3ccccc23)cc1	7	2	3.4*	0.7	15
Cc1ccccc1OCCCC(=O)Nc1nccs1	16	/	-20*	/	-4
